From ChEMBL document CHEMBL1129554, “6-Substituted and 5,6-disubstituted derivatives of uridine: stereoselective synthesis, interaction with uridine phosphorylase, and in vitro antitumor activity” (J Med Chem, 1996) come the findings set out here.

A short description of data set [1]: Catalytical constant (app Km)of the compound was evaluated at pH 7.5. The format is ADME. The settings on record: read-out: Km app. The method, boiled down:
(§1)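 Homogeneous E. coli uridine phosphorylase in 50 mM phosphate buffer at 37 °C. pH 6 was used for 5-fluoro analogues and pH 7.5 for the others, so the neutral form predominates. Phosphorolysis was followed spectrophotometrically as the decrease in absorbance, 285 nm for 5-fluoro and 280 nm for the rest. Initial rates were taken over 20 s. Apparent Km and Vmax came from a Wilkinson fit, and efficacy = Vmax/Km.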

The nature of data set [2]: Efficacy was determined as ratio of Vmax to that of Km. The format is ADME. In a few lines: as §1
Data set [3] is described as follows: Catalytical constant (Vmax) was evaluated. The format is ADME. In a few lines: as §1
For data set [4], the system named is IM-9. Briefly: In vitro antitumor activity in IM-9 cell lines. The format is functional, cell-based. The settings on record: Homo sapiens. In a few lines:
(§2)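 Cytotoxicity was measured as inhibition of [¹⁴C]-L-leucine incorporation into protein. Triplicate cultures held 2 × 10⁴ cells/well, or 10⁵ PHA-stimulated peripheral blood lymphocytes, in RPMI 1640 with 10% FCS, 5% CO₂, 37 °C. Label (0.5 µCi/mL) was present for the final 24 h of a 3-day culture (4 days for PHA-Ly). Protein was precipitated with perchloric acid and counted. IC50 (µg/mL) was taken from dose-response curves.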

In data set [5] the test system is K562. Briefly: In vitro antitumor activity in K-562 cell lines. The format is functional, cell-based. The settings on record: Homo sapiens. In a few lines:
as §2

The test system of data set [6] is MOLT-3. Briefly: In vitro antitumor activity in MOLT-3 cell lines. It counts as functional, cell-based. The settings on record: Homo sapiens. In a few lines:
as §2

For data set [7], the system named is PHA-Ly. Briefly: IIn vitro antitumor activity in PHA-Ly cell lines. The note with it: Homo sapiens. It counts as functional, cell-based. In a few lines: as §2
Data set [8] deals with U-937. Kind of data set: In vitro antitumor activity in U-937 cell lines. The settings on record: Homo sapiens. The format is functional, cell-based. The method, boiled down:
as §2

Data set [9] in a line: Catalytical constant (app Km)of the compound was evaluated at pH 6. It counts as ADME. The note with it: read-out: Km app. In a few lines: as §1

The structures appear in SMILES notation. Values after ≈ are worked out from the molar mass of the structure shown. Bounds are passed on as bounds.

As to `O=c1cc(CO)n(C2O[C@H](CO)[C@@H](O)[C@H]2O)c(=O)[nH]1` (some centres undefined), in data set [1], the Km was 476 µM. In addition, the Efficacy in data set [2] turned out to be 0.53. In addition, in [3], the Vmax is 254 uM min-1 (mg of protein)-1. Also, the IC50 in data set [4] is more than 10 µg/mL; in data set [5], more than 10 µg/mL; in [6] it was more than 10 µg/mL; in [7], 98 µg/mL (≈ 357 µM); in data set [8], more than 10 µg/mL.
Regarding `CCCc1cc(=O)[nH]c(=O)n1C1O[C@H](CO)[C@@H](O)[C@H]1O` (some centres undefined), the Km in data set [1] came out at 1150 µM. Besides, in [2], the Efficacy is recorded as 0.03. The Vmax in [3] is listed as 40 uM min-1 (mg of protein)-1.
As for `O=c1[nH]c(=O)n([C@@H]2O[C@H](CO)[C@@H](O)[C@H]2O)cc1F` [5-FLUOROURIDINE], the Efficacy in data set [2] was 2.1. The Vmax in data set [3] is reported as 323 uM min-1 (mg of protein)-1. The IC50 was less than 0.01 µg/mL in [4]; 0.026 µg/mL (≈ 0.0992 µM) in data set [5]; less than 0.01 µg/mL in data set [6]; less than 0.1 µg/mL in data set [7]; less than 0.01 µg/mL in [8]. Moreover, the Km in [9] is 152 µM.
Regarding `O=c1cc(CF)n(C2O[C@H](CO)[C@@H](O)[C@H]2O)c(=O)[nH]1` (some centres undefined), in [1], the Km came to 300 µM. Besides, the Efficacy in [2] turned out to be 0.99. The Vmax in [3] is 297 uM min-1 (mg of protein)-1. In addition, the IC50 in [4] was 9.9 µg/mL (≈ 35.8 µM); in data set [5] it was more than 10 µg/mL; in data set [6], more than 10 µg/mL; in data set [7], more than 10 µg/mL; in data set [8], more than 10 µg/mL.
On to `O=c1[nH]cc(F)c(=O)[nH]1` [FLUOROURACIL], for which the IC50 in data set [4] was 0.34 µg/mL (≈ 2.61 µM); in [5], 4.3 µg/mL (≈ 33.1 µM); in data set [6], 1.2 µg/mL (≈ 9.23 µM); in [7], 1.4 µg/mL (≈ 10.8 µM); in data set [8], 0.5 µg/mL (≈ 3.84 µM).
On to `Cc1c(F)c(=O)[nH]c(=O)n1C1O[C@H](CO)[C@@H](O)[C@H]1O` (some centres undefined), for which the Efficacy in [2] was found to be 0.05. Besides, the Vmax in data set [3] was 67 uM min-1 (mg of protein)-1. The IC50 in data set [4], in data set [5], in data set [6], in data set [7] and in [8] was more than 10 µg/mL each time. For the same molecule, the Km in [9] turned out to be 1360 µM.
`O=c1[nH]c(=O)n(C2O[C@H](CO)[C@@H](O)[C@H]2O)c(CO)c1F` (some centres undefined): in data set [2], the Efficacy came to 0.09. Moreover, the Vmax in data set [3] is 370 uM min-1 (mg of protein)-1. Further, the IC50 in [4] was found to be 3 µg/mL (≈ 10.3 µM); in data set [5], 4.9 µg/mL (≈ 16.8 µM); in data set [6], 1.2 µg/mL (≈ 4.11 µM); in data set [7], 2.8 µg/mL (≈ 9.58 µM); in [8], 3.7 µg/mL (≈ 12.7 µM). Moreover, the Km in [9] was found to be 4000 µM.
Take `O=c1[nH]c(=O)n([C@@H]2O[C@H](CO)[C@@H](O)[C@H]2O)c(CF)c1F`: in data set [2], the Efficacy was found to be 0.06. In addition, in data set [3], the Vmax is given as 57 uM min-1 (mg of protein)-1. The IC50 in [4] was more than 10 µg/mL; in data set [5] it was more than 10 µg/mL; in data set [6] it was 3.5 µg/mL (≈ 11.9 µM); in data set [7], 4.5 µg/mL (≈ 15.3 µM); in [8], 3.7 µg/mL (≈ 12.6 µM). Also, the Km in data set [9] was 979 µM.
Regarding `CCc1cc(=O)[nH]c(=O)n1C1O[C@H](CO)[C@@H](O)[C@H]1O` (some centres undefined), the Km in [1] came to 1200 µM. Besides, the Efficacy in [2] came to 0.15. In data set [3], the Vmax is recorded as 175 uM min-1 (mg of protein)-1.

Usually Km stands for the concentration of substrate that gives half-maximal velocity. Broadly, the Vmax is the rate approached at saturating substrate. In general, IC50 refers to the concentration that gives 50% inhibition. Read a high IC50 as lower potency.
